Screening data as filed in PubChem.
Sampled rows, rich in hits. Any-hit rate of the full collection: about 1.8%.
M4 PAM – potentiates acetylcholine response at human M4 receptor; CHO-K1 hM4/Gqi5, Fluo-8 calcium fluorescence, ACh EC20; 0% = ACh EC20, 100% = maximal ACh; activation, % at 3 µM; 360,000 tested, 0.4% active; AID 624126;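 active = activation above its plate's cutoff, the mean activation of sample wells plus 3 SD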
Target sequence (P08173 whole entry, looked up): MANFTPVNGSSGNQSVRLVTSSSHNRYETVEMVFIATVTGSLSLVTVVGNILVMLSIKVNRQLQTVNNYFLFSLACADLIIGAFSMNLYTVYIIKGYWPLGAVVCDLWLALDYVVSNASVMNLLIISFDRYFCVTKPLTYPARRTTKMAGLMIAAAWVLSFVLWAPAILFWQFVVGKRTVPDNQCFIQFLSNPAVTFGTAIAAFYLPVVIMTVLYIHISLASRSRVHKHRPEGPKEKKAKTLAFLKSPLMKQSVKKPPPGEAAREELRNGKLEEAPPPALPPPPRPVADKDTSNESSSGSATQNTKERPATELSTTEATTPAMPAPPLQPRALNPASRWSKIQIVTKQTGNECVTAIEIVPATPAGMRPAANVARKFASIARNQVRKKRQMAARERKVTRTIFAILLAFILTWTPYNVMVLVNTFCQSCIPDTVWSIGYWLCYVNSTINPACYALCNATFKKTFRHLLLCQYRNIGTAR
CHRM5 agonist – agonists of human muscarinic M5 receptor (CHRM5). P08912. CHO-K1 hM5 cells, Fluo-8 calcium fluorescence; 0% DMSO wells, 100% maximal acetylcholine response. activation, % at 3 µM. 360,000 tested, 0.19% active. AID 624037;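 active = activation above the run's mean over test compounds plus 3 SD, cut at about 23% in these data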;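 also: signal is peak over basal fluorescence ratio across the kinetic read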
CHRM4 agonist – agonists of human muscarinic M4 receptor (CHRM4); P08173; CHO-K1 hM4/Gqi5, Fluo-8 calcium fluorescence; vehicle 0%, full acetylcholine response 100%; activation, % at 3 µM; 360,000 tested, 0.14% active; AID 624127;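 active = activation above the run mean over all test wells plus 3 SD, cut at about 32% in these data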;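 also: peak over basal fluorescence ratio per well then scaled between controls; 0% = DMSO wells and 100% = acetylcholine at EC100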
CHRM5 PAM – potentiates acetylcholine response at human M5 receptor; P08912; CHO-K1 hM5, Fluo-8 calcium, ACh EC20 PAM; 0% = ACh EC20, 100% = ACh EC100; activation, % at 3 µM; 360,000 tested, 0.3% active;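 active = activation above the run cutoff, the mean activation of all test compounds plus 3 SD, cut at about 18% in these data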
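Assay system – human M5 receptor in CHO-K1 cells · Read-out – % activation, ACh-normalized · Technique – Fluo-8 calcium fluorescence · Dosing – single-point, 3 µM nominal · Incubation – Fluo-8 loading 80 min at 37 °C plus 30 min room temperature · Repeats – singlicate, one well per test compound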
M4 antag – antagonists of human muscarinic M4 receptor (CHRM4). P08173. CHO-hM4 cells, ACh EC80, Fluo-8 calcium fluorescence. inhibition, % at 3 µM. 360,000 tested, 0.73% active;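 active = inhibition above its plate's cutoff, the mean inhibition of sample wells plus 3 SD, cut at about 27% in these data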;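 also: 0% = acetylcholine EC80 with DMSO and 100% = DMSO without agonist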
CHRM5 antagonist – blocks acetylcholine activation of human M5 receptor | CHO-hM5 cells, Fluo-8 calcium fluorescence, ACh EC80 | inhibition, % at 3 µM | 360,000 tested, 0.59% active | AID 624040 | P08912;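 active = inhibition above a per-plate cutoff, the mean of that plate's test compounds plus 3 SD, cut at about 27% in these data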;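 also: 0% = acetylcholine EC80 with DMSO and 100% = DMSO without agonist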
* = called active by the depositor.

SMILES | M4 PAM | CHRM5 agonist | CHRM4 agonist | CHRM5 PAM | M4 antag | CHRM5 antagonist
N=C1/C(=C\c2coc3ccccc3c2=O)C(=O)N=C2SC=CN12 | -43.4 | 108.9* | 106.8* | -33.5 | 37.8* | 34.1*
Cc1ccc(S(=O)(=O)N2CCCCC2)cc1NC(=O)CSc1nncn1-c1ccccc1 | 10.0 | 2.5 | 3.1 | 22.7* | -7.3 | 11.7
O=C(Nc1nc2ccc(F)cc2s1)C1CCN(S(=O)(=O)c2cc([N+](=O)[O-])ccc2Cl)CC1 | -5.5 | -1.6 | 9.7 | -17.6 | 27.4* | 43.5*
COC(=O)CCC(NS(=O)(=O)OCC(Cl)(Cl)Cl)c1ccccc1 (configuration not stated) | -2.2 | -1.6 | 0.7 | 4.7 | -2.8 | -1.4
Cc1ccc(S(=O)(=O)Nc2ccc3cn[nH]c3c2)c(C)c1 | -0.1 | 12.4 | 5.7 | -4.7 | -0.3 | 3.6
O=C(Nc1ccc(Oc2ccccc2)nc1)[C@H]1O[C@@H](n2ccc(=O)[nH]c2=O)[C@H](O)[C@@H]1O | 6.3 | 0.3 | 2.0 | 2.9 | -4.8 | 11.9
Cc1noc(C)c1C(=O)N1CCC1(C)C(=O)NS(=O)(=O)c1cccc(OC(F)F)c1 (configuration not stated) | 8.6 | 0.8 | 0.3 | -0.6 | -11.9 | 3.1
COc1ccc(S(=O)(=O)N2CCCC2)cc1NC(=O)c1ccccc1F | 4.2 | -2.4 | 1.6 | 1.6 | -1.7 | 2.2
COc1cc(NC(=O)CSc2nc3[nH]ncc3c(=O)n2-c2ccccc2)cc(OC)c1OC | 3.3 | 4.4 | 0.4 | 3.1 | -5.3 | 4.2
CNc1nc(NCC2CCCCC2)c2sccc2n1 | -11.1 | 7.3 | 17.9 | -6.7 | 2.0 | 7.7
COc1ccccc1CN(C)C[C@@H]1OCc2cnnn2CCCC(=O)N([C@@H](C)CO)C[C@H]1C | 0.6 | -0.3 | 0.7 | -1.9 | -11.3 | 3.9
CCOC(=O)C1CCCN(C(=O)c2cccnc2Oc2ccccc2)CC1 (configuration not stated) | -2.7 | 0.0 | 2.0 | -1.1 | -0.4 | 2.0
CCN(CC)CCNC(=O)c1ccc(NC(=O)c2cn(-c3ccc(F)cc3)nc2-c2cccc(OC)c2)cc1 | -17.9 | -7.5 | 2.7 | -18.8 | 47.9* | 66.7*
CCN(CC)CCN1C(=O)/C(=C\c2ccc(Cl)c([N+](=O)[O-])c2)SC1=Nc1ccc(OC)cc1 | -18.3 | -3.6 | 3.2 | 1.2 | 19.5 | 29.8*
C=CCCC1(C)C(=O)N(c2ccccc2)c2ccccc21 (configuration not stated) | -3.9 | -1.6 | -0.6 | 24.7* | -4.3 | 21.3
Cc1ccc2nc(NC(=O)C3CCN(S(=O)(=O)c4cc([N+](=O)[O-])ccc4Cl)CC3)sc2c1 | -8.8 | -2.3 | 7.6 | -13.1 | 25.7 | 30.2*
O=C(NCc1ccccn1)C(=O)N/N=C/c1ccccc1O | -7.9 | -4.0 | -1.2 | 3.8 | 46.6* | -2.9
COc1cc(-c2cc(C(=O)Nc3ccc(S(=O)(=O)NCc4ccco4)cc3)c3ccccc3n2)cc(OC)c1OC | -25.1 | 2.1 | 17.9 | -15.3 | 46.3* | 20.6
CN(C)CCOC(c1ccc(Cl)cc1)c1ccccn1 (configuration not stated) | -10.4 | -1.0 | 0.1 | -17.6 | 4.2 | 15.3
CCc1ccc(N/C(SC)=C(/C#N)C(N)=O)cc1 | 3.4 | 2.2 | -1.0 | -3.8 | -10.9 | -4.8
Cc1ccc(NS(=O)(=O)c2c(C)[nH]c(C)c2C(=O)N2CCCCC2)cc1C | 9.8 | -5.5 | 2.0 | -3.7 | -13.5 | 6.1
Cc1ccccc1N1CCN(CCCN2C(=O)CC(=C(c3ccccc3)c3ccccc3)C2=O)CC1 | -17.1 | -8.9 | -3.0 | -14.1 | 38.3* | -0.6
CC1(C(=O)NS(=O)(=O)c2ccc(Cl)cc2)CCN1C(=O)C1CC1 (configuration not stated) | 9.2 | -1.3 | 1.3 | 7.9 | -13.6 | -5.9
O=C(Nc1cnc2ccccc2c1)N1CCOCC1 | 19.6* | -3.0 | 1.6 | 0.5 | -17.7 | -3.7
Nc1[nH]c(C(=O)c2ccccc2)c(-c2ccc(F)cc2)c1C(=O)NCc1ccccc1 | 4.3 | 1.5 | -0.5 | 2.3 | -10.0 | 5.5
CC12CCC3C(=CCc4cc(O)ccc43)C1CC(=NO)C2O (configuration not stated) | 2.9 | 24.0* | 5.3 | -0.9 | -16.0 | 11.1
